Drawing on ChEMBL document CHEMBL1136924 (J Med Chem, 2009), this text covers ED50, Vd/F and half-life for two molecules.

One data set deals with Rattus norvegicus. As to the kind of experiment: Partial agonist activity at 5HT3 receptor in iv dosed urethane-anesthetized Sprague-Dawley rat assessed as induction of bradycardia measured after 5 to 30 mins post-treatment by von Bezold-Jarisch reflex test. Type of data set: functional. Particulars: read-out: ID50 (the source's name).
The nature of data set [1]: Apparent volume of distribution with respect to the bioavailability in CD1 albino mouse plasma at 20 mg/kg, ip. Type of data set: ADME, organism-based. Particulars: read-out: Vc/F. Summed up: (§1)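 Male CD1 mice (25-30 g) given ip 5 or 20 mg/kg, killed at set times; trunk blood plasma and brain collected. Solid-phase C18 extraction with internal standard, HPLC-UV at 240 nm. Quantification limits about 0.25 nmol/mL plasma, 0.5 nmol/g brain. Three mice per point. Half-life 0.693/β; clearance dose·F/AUC.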

Data set [2] is described as follows: Elimination half life in CD1 albino mouse plasma at 20 mg/kg, ip. On the set-up: dose 20 mg/kg, route intraperitoneal. Type of data set: ADME, organism-based. Particulars: read-out: beta t1/2. Summed up:
as §1

For the molecule `N/C(CN1CCN(c2nc3cc(F)ccc3n3cccc23)CC1)=N\O`, the ED50 in the data set with Rattus norvegicus amounted to 0.03 mg/kg.

For the molecule `N[C@@H](CN1CCN(c2nc3cc(F)ccc3n3cccc23)CC1)C(=O)O`, the Vd/F in data set [1] came out at 6 L/kg. Besides, the half-life in data set [2] worked out at 53 min.
